Activity calls are given as the source filed them. The calls are words filed in the database; no cut-off is given here. Residues, ends and D or L forms follow the SMILES beside them.
Tests used:
[1] = target: T1, Proteasome Macropain subunit MB1 (Homo sapiens) (UniProt P28074); assay: Negative allosteric modulation of SDS-activated human erythrocytes 20S proteasome chymotrypsin like activity using Suc-LLVY-AMC as substrate measured every 2 mins up to 60 mins by fluorescence assay
T1 sequence (whole entry): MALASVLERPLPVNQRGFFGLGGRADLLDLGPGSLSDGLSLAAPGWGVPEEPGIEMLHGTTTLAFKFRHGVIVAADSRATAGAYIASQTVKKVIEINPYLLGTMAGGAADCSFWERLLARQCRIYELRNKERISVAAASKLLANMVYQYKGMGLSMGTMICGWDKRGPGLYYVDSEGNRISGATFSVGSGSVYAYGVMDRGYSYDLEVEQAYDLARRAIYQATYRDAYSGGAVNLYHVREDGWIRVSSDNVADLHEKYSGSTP
How it was run: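 1.4 nM CP (0.001 mg/mL) in 50 mM Tris-HCl pH 8.0, activated with 0.005% SDS where stated, otherwise latent. Suc-LLVY-AMC at 100 μM final. AMC fluorescence read every 2 min up to 60 min at 37 °C. Activity relative to DMSO-treated enzyme, from at least three independent replicates. Peptide stocks 10 mM in DMSO.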

[2] = target: T1, Proteasome Macropain subunit MB1 (Homo sapiens); assay: Positive allosteric modulation of latent human erythrocytes 20S proteasome chymotrypsin like activity at 1 uM using Suc-LLVY-AMC as substrate measured every 2 mins up to 60 mins by fluorescence assay
[3] = target: T1, Proteasome Macropain subunit MB1 (Homo sapiens); assay: Positive allosteric modulation of latent human erythrocytes 20S proteasome chymotrypsin like activity up to 10 uM using LFP as substrate measured every 2 mins up to 60 mins by fluorescence assay
[4] = target: T1, Proteasome Macropain subunit MB1 (Homo sapiens); assay: Negative allosteric modulation of SDS-activated human erythrocytes 20S proteasome chymotrypsin like activity up to 10 uM using LFP as substrate measured every 2 mins up to 60 mins by fluorescence assay
[5] = target: T2, 20S proteasome (Homo sapiens) (UniProt P49721+P20618+P28074+P28062+P28065+P28072+P25786+P25787+P25788+P25789+P28066+P60900+O14818+Q8TAA3+P40306+A5LHX3+P49720+P28070+Q99436); assay: Negative allosteric modulation of SDS-activated human erythrocytes 20S proteasome assessed as reduction in human alpha-synuclein degradation at 10 uM after 1 hr by SDS-PAGE analysis
How it was run: (§1)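 Human α-synuclein or yeast enolase digested by human 20S activated with 0.01% SDS (20S:substrate 1:100 pmol α-syn, 1:10 pmol enolase) in 20 mM HEPES pH 7.4 at 37 °C for 1 h (α-syn) or 4 h (enolase). DMSO at or below 0.05%. SDS–PAGE (12% or 10%) with Coomassie staining; remaining substrate densitometry as percent of control; at least three experiments, mean ± SEM.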

[6] = target: T2, 20S proteasome (Homo sapiens); assay: Negative allosteric modulation of SDS-activated human erythrocytes 20S proteasome assessed as reduction in yeast enolase degradation at 1 uM after 4 hr by SDS-PAGE analysis
[7] = target: T2, 20S proteasome (Homo sapiens); assay: Negative allosteric modulation of SDS-activated human erythrocytes 20S proteasome assessed as reduction in yeast enolase degradation at 10 uM after 4 hr by SDS-PAGE analysis
[8] = target: T1, Proteasome Macropain subunit MB1 (Homo sapiens); assay: Positive allosteric modulation of latent human erythrocytes 20S proteasome chymotrypsin like activity up to 10 uM using LFP as substrate measured every 2 mins up to 60 mins by fluorescence assay
[9] = target: Proteasome Macropain subunit (Homo sapiens) (UniProt P49721); assay: Negative allosteric modulation of SDS-activated human erythrocytes 20S proteasome trypsin like activity at 10 uM using Boc-LRR-AMC as substrate measured every 2 mins up to 60 mins by fluorescence assay
[10] = target: T3, Proteasome component C5 (Homo sapiens) (UniProt P20618); assay: Negative allosteric modulation of SDS-activated human erythrocytes 20S proteasome caspase like activity at lower concentration using Z-LLE-AMC as substrate measured every 2 mins up to 60 mins by fluorescence assay
T3 sequence (whole entry): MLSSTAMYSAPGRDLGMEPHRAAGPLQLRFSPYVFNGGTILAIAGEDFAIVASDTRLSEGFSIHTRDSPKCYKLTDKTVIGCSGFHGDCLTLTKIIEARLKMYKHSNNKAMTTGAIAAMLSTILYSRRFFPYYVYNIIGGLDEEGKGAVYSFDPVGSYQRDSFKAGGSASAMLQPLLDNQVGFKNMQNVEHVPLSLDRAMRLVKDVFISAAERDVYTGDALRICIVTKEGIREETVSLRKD

[11] = target: T1, Proteasome Macropain subunit MB1 (Homo sapiens); assay: Positive allosteric modulation of latent human erythrocytes 20S proteasome chymotrypsin like activity at 5 uM using Suc-LLVY-AMC as substrate measured every 2 mins up to 60 mins by fluorescence assay relative to control
[12] = target: T2, 20S proteasome (Homo sapiens); assay: Negative allosteric modulation of SDS-activated human erythrocytes 20S proteasome assessed as reduction in human alpha-synuclein degradation at 1 uM after 1 hr by SDS-PAGE analysis; how it was run: as §1
[13] = target: T1, Proteasome Macropain subunit MB1 (Homo sapiens); assay: Positive allosteric modulation of latent human erythrocytes 20S proteasome chymotrypsin like activity at 25 uM using Suc-LLVY-AMC as substrate measured every 2 mins up to 60 mins by fluorescence assay relative to control
[14] = target: T1, Proteasome Macropain subunit MB1 (Homo sapiens); assay: Positive allosteric modulation of latent human erythrocytes 20S proteasome chymotrypsin like activity using LFP as substrate measured every 2 mins up to 60 mins by fluorescence assay
[15] = target: T2, 20S proteasome (Homo sapiens); assay: Positive allosteric modulation of SDS-activated human erythrocytes 20S proteasome assessed as increase in yeast enolase degradation at 10 uM after 4 hr by SDS-PAGE analysis
[16] = target: T2, 20S proteasome (Homo sapiens); assay: Positive allosteric modulation of SDS-activated human erythrocytes 20S proteasome assessed as increase in human alpha-synuclein degradation at 10 uM after 1 hr by SDS-PAGE analysis
[17] = target: T3, Proteasome component C5 (Homo sapiens); assay: Positive allosteric modulation of latent human erythrocytes 20S proteasome caspase like activity at 10 uM measured every 1 min up to 60 mins by fluorescence assay relative to control
[18] = target: T2, 20S proteasome (Homo sapiens); assay: Positive allosteric modulation of SDS-activated human erythrocytes 20S proteasome assessed as increase in yeast enolase degradation at 1 uM after 4 hr by SDS-PAGE analysis relative to control
[19] = target: Proteasome subunit beta type-6 (Homo sapiens) (UniProt P28072); assay: Positive allosteric modulation of latent human erythrocytes 20S proteasome caspase like activity at 10 uM using Z-LLE-AMC as substrate measured every 1 min up to 60 mins by fluorescence assay relative to control
Proteasome subunit beta type-6 (Homo sapiens), sequence (P28072 whole entry, looked up): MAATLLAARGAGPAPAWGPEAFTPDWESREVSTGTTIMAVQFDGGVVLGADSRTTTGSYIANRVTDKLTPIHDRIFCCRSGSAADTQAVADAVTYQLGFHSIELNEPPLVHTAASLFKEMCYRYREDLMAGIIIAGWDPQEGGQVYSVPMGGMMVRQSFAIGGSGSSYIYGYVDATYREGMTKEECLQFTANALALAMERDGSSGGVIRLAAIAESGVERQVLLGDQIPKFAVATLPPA

Proteasome Macropain subunit (Homo sapiens), sequence (P49721 whole entry): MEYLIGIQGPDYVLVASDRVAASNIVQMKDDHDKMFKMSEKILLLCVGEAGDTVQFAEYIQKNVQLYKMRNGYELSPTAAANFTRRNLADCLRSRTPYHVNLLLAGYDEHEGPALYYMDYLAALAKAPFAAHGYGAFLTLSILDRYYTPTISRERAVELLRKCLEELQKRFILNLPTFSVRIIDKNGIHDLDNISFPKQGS

SMILES | Activity [1] | Activity [2] | Activity [4] | fold change (FC) [13] | Activity [14] | Activity [15] | Activity [16] | fold change (FC) [17] | Activity [18] | fold change (FC) [19] | Activity [3] | Activity [5] | Activity [6] | Activity [7] | Activity [8] | Activity [9] | Activity [10] | fold change (FC) [11] | Activity [12]
CC(C)C[C@H](NC(=O)[C@H](Cc1ccc(O)cc1)NC(=O)[C@H](CCCNC(=N)N)NC(=O)[C@H](CCCNC(=N)N)NC(=O)[C@@H](N)CCCNC(=N)N)C(=O)N1CCC[C@H]1C(=O)N[C@@H](CCCNC(=N)N)C(=O)N[C@@H](Cc1c[nH]c2ccccc12)C(=O)NCC(N)=O (H-RRRYLPRWG-NH2) | – | – | Active | – | – | – | – | – | – | – | inactive | Active | inactive | inactive | inactive | Active | Active | 2 | –
CC(C)C[C@H](NC(=O)[C@H](Cc1ccc(O)cc1)NC(=O)[C@@H]1CCCN1C(=O)[C@@H]1CCCN1C(=O)[C@H](CCCNC(=N)N)NC(=O)[C@@H]1CCCN1C(=O)[C@H](CCCNC(=N)N)NC(=O)[C@H](CCCNC(=N)N)NC(=O)[C@@H](N)CCCNC(=N)N)C(=O)N1CCC[C@H]1C(=O)N[C@@H](CCCNC(=N)N)C(=O)N[C@@H](Cc1ccccc1)C(=O)NCC(=O)O (H-RRRPRPPYLPRFG-OH) | – | Active | Active | – | – | – | – | – | – | – | inactive | Active | Active | Active | inactive | Active | Active | – | Active

Now from value to compound, other results behind:

Activity [1] | Activity [2] | Activity [4] | fold change (FC) [13] | Activity [14] | Activity [15] | Activity [16] | fold change (FC) [17] | Activity [18] | fold change (FC) [19] | SMILES | Activity [3] | Activity [5] | Activity [6] | Activity [7] | Activity [8] | Activity [9] | Activity [10] | fold change (FC) [11] | Activity [12]
Dose-dependent effect | Active | Active | – | – | – | – | – | – | – | CC(C)C[C@H](NC(=O)[C@H](Cc1ccc(O)cc1)NC(=O)[C@H](CCCNC(=N)N)NC(=O)[C@H](CCCNC(=N)N)NC(=O)[C@@H](N)CCCNC(=N)N)C(=O)N1CCC[C@H]1C(=O)N[C@@H](CCCNC(=N)N)C(=O)N[C@@H](Cc1ccc(O)cc1)C(=O)N[C@@H](C)C(N)=O (H-RRRYLPRYA-NH2) | inactive | Active | inactive | inactive | inactive | Active | Active | – | –
– | – | inactive | < 7 | Dose-dependent effect | Active | Active | 5 to 7 | Active | 5 to 7 | CC(C)C[C@H](NC(=O)[C@@H]1CCCN1C(=O)[C@@H]1CCCN1C(=O)[C@@H]1CCCN1C(=O)[C@@H]1CCCN1C(=O)[C@H](CCCNC(=N)N)NC(=O)[C@H](CCCNC(=N)N)NC(=O)[C@@H](N)CCCNC(=N)N)C(=O)N[C@@H](Cc1ccc(O)cc1)C(=O)N[C@@H](C)C(=O)O (H-RRRPPPPLYA-OH) | – | – | – | – | – | – | – | – | inactive
Dose-dependent effect | Active | Active | – | – | – | – | – | – | – | CC(C)C[C@H](NC(=O)[C@H](Cc1ccc(O)cc1)NC(=O)[C@@H]1CCCN1C(=O)[C@@H]1CCCN1C(=O)[C@H](CCCNC(=N)N)NC(=O)[C@@H]1CCCN1C(=O)[C@H](CCCNC(=N)N)NC(=O)[C@H](CCCNC(=N)N)NC(=O)[C@@H](N)CCCNC(=N)N)C(=O)N1CCC[C@H]1C(=O)N[C@@H](CCCNC(=N)N)C(=O)O (H-RRRPRPPYLPR-OH) | inactive | Active | inactive | inactive | inactive | Active | Active | – | –

— ChEMBL document CHEMBL4371016, “Proline- and Arginine-Rich Peptides as Flexible Allosteric Modulators of Human Proteasome Activity” (J Med Chem, 2019)
